According to ChEMBL document CHEMBL3124885, “Discovery of 7-tetrahydropyran-2-yl chromans: β-site amyloid precursor protein cleaving enzyme 1 (BACE1) inhibitors that reduce amyloid β-protein (Aβ) in the central nervous system” (J Med Chem, 2014):
In brackets after ≈: the same amount, converted by molar mass.

Legend:
[1] = Dissociation constant, pKa of the compound by parallel capillary electrophoresis method; format: physicochemical
Summary of the method: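 pKa determined by a 24-point parallel capillary electrophoresis method, quantitation by UV absorbance at 229 nm.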

[2] = test system: Cynomolgus monkey; assay: Hepatic clearance in cynomolgus monkey at 0.5 mg/kg, iv; format: ADME, organism-based, Macaca fascicularis, Liver; parameters: dose 0.5 mg/kg, route intravenous; settings: in vivo
[3] = test system: Plasma; assay: Unbound plasma concentration in Sprague-Dawley rat at 60 mg/kg, po measured at 12 hrs; format: ADME, organism-based; parameters: dose 60 mg/kg, route oral; settings: in vivo
Summary of the method: (§1)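 Male Sprague-Dawley rats were given a single 60 mg/kg oral dose in 1% CMC/0.5% Tween/5 mM citrate in H₂O. Free plasma concentration was determined at 1, 3, 5, 8 and 12 h. Brain, CSF and CSF Aβ₁₋₄₀ were sampled at the same times.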

[4] = test system: Brain; assay: Fraction unbound in CD-1 mouse brain at 10 mg/kg, po measured at 1 hr; format: ADME, organism-based; parameters: dose 10 mg/kg, route oral; settings: in vivo
Summary of the method: (§2)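 Male CD-1 mice, 3 per cohort, dosed 10 mg/kg orally; brains harvested at 1 and 4 h.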

[5] = Ratio of unbound drug level in brain to plasma in CD-1 mouse measured at 4 hrs; format: ADME; settings: CD-1, mouse, read-out: K(p,uu,brain)
Summary of the method: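 Male CD-1 mice given 10 mg/kg po, 3 per cohort; plasma and brain collected at 1 and 4 h. Free brain/plasma ratio from unbound concentrations; coverage ratio = free brain concentration divided by HEK293 Aβ₁₋₄₀ cell IC50.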

[6] = Ratio of unbound drug level in brain to plasma in Hartley guinea pig at 60 mg/kg, po measured at 1 hr; format: ADME, organism-based, Cavia porcellus; parameters: dose 60 mg/kg, route oral; settings: brain and plasma (unbound), read-out: K(p,uu,brain)
Summary of the method: (§3)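 Male Hartley guinea pigs given single oral doses of 30, 60 or 100 mg/kg in 1% CMC/0.5% Tween/5 mM citrate in H₂O, 6–8 animals per cohort. Plasma, brain and CSF sampled at 1–12 h; free brain to free plasma ratio computed.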

[7] = Unbound plasma concentration in Hartley guinea pig at 60 mg/kg, po measured at 12 hrs; format: ADME, organism-based, Cavia porcellus; parameters: dose 60 mg/kg, route oral; settings: in vivo
Summary of the method: (§4)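 Male Hartley guinea pigs were dosed orally at 30, 60 or 100 mg/kg, with six or eight animals per cohort. The vehicle was either a suspension in 1% CMC/0.5% Tween/5 mM citrate in H₂O or a 40/10/50 PEG/EtOH/H₂O solution, depending on compound. Unbound plasma concentration was sampled at 1–12 h post-dose alongside brain, CSF and CSF Aβ₁₋₄₀.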

[8] = test system: Plasma; assay: Unbound plasma concentration in Sprague-Dawley rat at 60 mg/kg, po measured at 3 hrs; format: ADME, organism-based; parameters: dose 60 mg/kg, route oral; settings: in vivo; summary of the method: as §1
[9] = Drug uptake in Hartley guinea pig CSF at 60 mg/kg, po measured at 5 hrs; format: ADME, organism-based, Cavia porcellus, Cerebrospinal fluid; parameters: dose 60 mg/kg, route oral; settings: read-out: Drug uptake
Summary of the method: (§5)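 Male Hartley guinea pigs, oral dosing (CMC/Tween/citrate suspension or PEG/EtOH/H₂O solution), six or eight animals per cohort; CSF drug concentration (nM) measured at each time point.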

[10] = test system: Plasma; assay: Unbound plasma concentration in CD-1 mouse at 3 mg/kg, iv and 10 mg/kg, po measured at 4 hrs; format: ADME, organism-based; settings: in vivo
Summary of the method: (§6)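 Male CD-1 mice, 3 per cohort, dosed 3 mg/kg iv and 10 mg/kg po; plasma drawn at 1 and 4 h, brains harvested from oral groups only. Formulations varied by compound: 40% PEG 400/10% EtOH/50% H₂O; 30% captisol in H₂O; iv 50 mM citrate in saline (pH 4); po 1% CMC/0.5% Tween/5 mM citrate in H₂O.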

[11] = Drug uptake in Sprague-Dawley rat CSF at 60 mg/kg, po measured at 1 hr; format: ADME, organism-based, Cerebrospinal fluid; parameters: dose 60 mg/kg, route oral; settings: read-out: Drug uptake
Summary of the method: (§7)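 Male Sprague−Dawley rats dosed orally at 60 mg/kg in 1% CMC/0.5% Tween/5 mM citrate in H₂O; CSF compound concentration (nM) at 1–12 h.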

[12] = Fraction unbound in Hartley guinea pig brain at 60 mg/kg, po measured at 8 hrs; format: ADME, organism-based, Cavia porcellus; parameters: dose 60 mg/kg, route oral; settings: in vivo
[13] = Fraction unbound in Hartley guinea pig brain at 60 mg/kg, po measured at 3 hrs; format: ADME, organism-based, Cavia porcellus; parameters: dose 60 mg/kg, route oral; settings: in vivo
[14] = Ratio of unbound drug level in brain to plasma in Hartley guinea pig at 60 mg/kg, po measured at 5 hrs; format: ADME, organism-based, Cavia porcellus; parameters: dose 60 mg/kg, route oral; settings: brain and plasma (unbound), read-out: K(p,uu,brain); summary of the method: as §3
[15] = Fraction unbound in Hartley guinea pig brain at 60 mg/kg, po measured at 12 hrs; format: ADME, organism-based, Cavia porcellus; parameters: dose 60 mg/kg, route oral; settings: in vivo
[16] = Drug uptake in Sprague-Dawley rat CSF at 60 mg/kg, po measured at 3 hrs; format: ADME, organism-based, Cerebrospinal fluid; parameters: dose 60 mg/kg, route oral; settings: read-out: Drug uptake; summary of the method: as §7
[17] = Ratio of unbound drug level in brain to plasma in Hartley guinea pig at 60 mg/kg, po measured at 3 hrs; format: ADME, organism-based, Cavia porcellus; parameters: dose 60 mg/kg, route oral; settings: brain and plasma (unbound), read-out: K(p,uu,brain); summary of the method: as §3
[18] = test system: Brain; assay: Fraction unbound in CD-1 mouse brain at 10 mg/kg, po measured at 4 hrs; format: ADME, organism-based; parameters: dose 10 mg/kg, route oral; settings: in vivo; summary of the method: as §2
[19] = Solubility of the compound at pH 7.2; format: physicochemical; settings: buffer
[20] = Fraction unbound in Hartley guinea pig brain at 100 mg/kg, po measured at 3 hrs; format: ADME, organism-based, Cavia porcellus; parameters: dose 100 mg/kg, route oral; settings: in vivo
[21] = Intrinsic clearance in Hartley guinea pig hepatocytes at 2 uM after 60 to 120 mins; format: ADME, cell-based, Cavia porcellus, Hepatocyte; settings: read-out: CLH
[22] = test system: Mus musculus; assay: Hepatic clearance in CD-1 mouse at 3 mg/kg, iv; format: ADME, organism-based, Liver; parameters: dose 3 mg/kg, route intravenous; settings: in vivo; summary of the method: as §6
[23] = Unbound plasma concentration in Hartley guinea pig at 60 mg/kg, po measured at 1 hr; format: ADME, organism-based, Cavia porcellus; parameters: dose 60 mg/kg, route oral; settings: in vivo; summary of the method: as §4
[24] = test system: Plasma; assay: Unbound plasma concentration in CD-1 mouse at 3 mg/kg, iv and 10 mg/kg, po measured at 1 hr; format: ADME, organism-based; settings: in vivo; summary of the method: as §6
[25] = test system: Plasma; assay: Unbound plasma concentration in Sprague-Dawley rat at 60 mg/kg, po measured at 1 hr; format: ADME, organism-based; parameters: dose 60 mg/kg, route oral; settings: in vivo; summary of the method: as §1
[26] = Unbound plasma concentration in Hartley guinea pig at 60 mg/kg, po measured at 5 hrs; format: ADME, organism-based, Cavia porcellus; parameters: dose 60 mg/kg, route oral; settings: in vivo; summary of the method: as §4
[27] = test system: Cavia porcellus; assay: Hepatic clearance in Hartley guinea pig at 3 mg/kg, iv; format: ADME, organism-based, Liver; parameters: dose 3 mg/kg, route intravenous; settings: in vivo
[28] = Ratio of unbound drug level in brain to plasma in Sprague-Dawley rat at 60 mg/kg, po measured at 8 hrs; format: ADME, organism-based; parameters: dose 60 mg/kg, route oral; settings: brain and plasma (unbound), read-out: K(p,uu,brain)
Summary of the method: (§8)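 Male Sprague–Dawley rats dosed 60 mg/kg po in 1% CMC/0.5% Tween/5 mM citrate in H₂O; plasma, brain and CSF taken at 1, 3, 5, 8 and 12 h; unbound plasma and brain levels and their ratio determined.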

[29] = Drug uptake in cynomolgus monkey CSF at 0.5 mg/kg, iv and 100 mg/kg, po measured at 2 hrs; format: ADME, organism-based, Macaca fascicularis, Cerebrospinal fluid; settings: read-out: Drug uptake
Summary of the method: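 Female cynomolgus monkeys, 3 per dosing route; iv formulation PEG400/EtOH/water (40/10/50) solution; oral suspension in 1% CMC, 0.5% Tween 80, 5 mM citrate buffer; CSF concentration measured.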

[30] = Fraction unbound in Hartley guinea pig brain at 60 mg/kg, po measured at 5 hrs; format: ADME, organism-based, Cavia porcellus; parameters: dose 60 mg/kg, route oral; settings: in vivo
[31] = Intrinsic clearance in cynomolgus monkey hepatocytes at 2 uM after 60 to 120 mins; format: ADME, cell-based, Macaca fascicularis, Hepatocyte; settings: read-out: CLH
[32] = test system: Plasma; assay: Unbound plasma concentration in cynomolgus monkey at 0.5 mg/kg, iv and 100 mg/kg, po measured at 4 hrs; format: ADME, organism-based, Macaca fascicularis; settings: in vivo
Summary of the method: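 Female cynomolgus monkeys, three per dosing route, received 0.5 mg/kg iv and 100 mg/kg po. Unbound plasma concentration was reported at 2 h and 4 h post-dose.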

[33] = Drug uptake in Hartley guinea pig CSF at 60 mg/kg, po measured at 12 hrs; format: ADME, organism-based, Cavia porcellus, Cerebrospinal fluid; parameters: dose 60 mg/kg, route oral; settings: read-out: Drug uptake; summary of the method: as §5
[34] = Ratio of unbound drug level in brain to plasma in Sprague-Dawley rat at 60 mg/kg, po measured at 5 hrs; format: ADME, organism-based; parameters: dose 60 mg/kg, route oral; settings: brain and plasma (unbound), read-out: K(p,uu,brain); summary of the method: as §8
[35] = Drug uptake in Hartley guinea pig CSF at 60 mg/kg, po measured at 3 hrs; format: ADME, organism-based, Cavia porcellus, Cerebrospinal fluid; parameters: dose 60 mg/kg, route oral; settings: read-out: Drug uptake; summary of the method: as §5

- pKa [1]: 5.8
- CLH [2]: 22 mL/min/kg
- Cp(f) [3]: 960 nM
- Drug uptake(free) [4]: 24 nM
- Kp uu at 4 h [5]: 0.19
- Kp uu at 1 h [6]: 0.14
- Cp(f) [7]: < 3 nM
- Cp(f) [8]: 2200 nM
- concentration at 5 h [9]: 6.9 nM
- Cp(f) [10]: 78 nM
- concentration at 1 h [11]: 290 nM
- Drug uptake(free) [12]: 5.2 nM
- Drug uptake(free) [13]: 34 nM
- Kp uu at 5 h [14]: 1.7
- Drug uptake(free) [15]: 11 nM
- concentration at 3 h [16]: 150 nM
- Kp uu at 3 h [17]: 1.5
- Drug uptake(free) [18]: 15 nM
- solubility [19]: 220 µg/mL (≈ 575 µM)
- Drug uptake(free) [20]: 50 nM
- CLint scaled at 2 µM [21]: 9.7 mL/min/kg
- CLH [22]: 41 mL/min/kg
- Cp(f) [23]: 140 nM
- Cp(f) [24]: 300 nM
- Cp(f) [25]: 3100 nM
- Cp(f) [26]: 7 nM
- CLH [27]: 110 mL/min/kg
- Kp uu at 8 h [28]: 0.049
- concentration at 2 h [29]: 110 nM
- Drug uptake(free) [30]: 12 nM
- CLint scaled at 2 µM [31]: 5.8 mL/min/kg
- Cp(f) [32]: 1700 nM
- concentration at 12 h [33]: 2.6 nM
- Kp uu at 5 h [34]: 0.029
- concentration at 3 h [35]: 23 nM
Structure (SMILES): CN1C(=O)[C@]2(N=C1N)c1cc(-c3cccnc3F)ccc1O[C@H]1CCOC[C@@H]12
